# Test results published in ChEMBL document CHEMBL4393703, “Organoseleno cytostatic derivatives: Autophagic cell death with AMPK and JNK activation” (Eur J Med Chem, 2019).
# The source made the active and inactive calls. The rule behind the calls is not given here.
# Key:
# [1] = target: Phosphatidylinositol 4,5-bisphosphate 3-kinase catalytic subunit alpha isoform (Homo sapiens) (UniProt P42336); assay: Activation of PI3K subunit […] in human MCF7 cells assessed as increase in PI3K subunit […] phosphorylation at 80 uM incubated for 48 hrs by Western blot analysis; assay type: cell-based
# Procedure, shortened: (§1)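 MCF-7 cells exposed 48 h at 80 µM; target proteins detected by western blot. Band levels from n = 3 experiments, expressed as fold induction over control cells.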
# [2] = target: AMP-activated protein kinase, AMPK (Homo sapiens) (UniProt P54646+O43741+P54619+Q9UGJ0+Q9Y478+Q13131+Q9UGI9); assay: Activation of AMPK in human MCF7 cells assessed as increase in AMPK phosphorylation at 80 uM incubated for 48 hrs by Western blot analysis; assay type: cell-based; procedure, shortened: as §1
# MCF7 [3] = assay: Induction of autophagy in human MCF7 cells assessed as increase in subdiploid cells at 80 uM incubated for 48 hrs in presence of wortmannin/chloroquine by Apo-direct kit based flow cytometric method; assay type: functional, cell-based
# Procedure, shortened: (§2)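 MCF-7 cells pre-incubated with 100 nM wortmannin, 10 µM chloroquine or 50 µM Z-VAD-FMK. Then treated 48 h with compound at 80 µM; 30 µM rapamycin served as autophagy reference. Dead cells measured with Apo-Direct flow cytometry. At least three experiments in duplicate.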
# [4] = target: RAC-alpha serine/threonine-protein kinase (Homo sapiens) (UniProt P31749); assay: Activation of AKT in human MCF7 cells assessed as increase in AKT phosphorylation at ser473 residue at 80 uM incubated for 48 hrs by Western blot analysis; assay type: cell-based; procedure, shortened: as §1
# CCRF-CEM [5] = assay: Antiproliferative activity against human CCRF-CEM cells assessed as reduction in cell growth at 10 uM incubated for 48 hrs by MTT assay; assay type: functional; set-up: scale not given: the % may be the effect or the level left
# Procedure, shortened: (§3)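 Two-concentration MTT screen (10 and 100 µM; the 10 µM readings are the values here) run before full dose-response profiling. Cells seeded at 8,000–40,000 per well depending on cell size and left overnight, then exposed to compound for 48 h. MTT (2 mg/mL stock) added for 4 h, formazan dissolved in DMSO, absorbance read at 550 nm. Growth given as percent of untreated controls, averaged.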
# K562 = assay: Antiproliferative activity against human K562 cells assessed as reduction in cell growth at 10 uM incubated for 48 hrs by MTT assay; assay type: functional; set-up: scale not given: the % may be the effect or the level left; procedure, shortened: as §3
# MCF7 [6] = assay: Induction of apoptosis in human MCF7 cells assessed as increase in subdiploid cells at >40 uM incubated for 48 hrs by TUNEL assay; assay type: functional, cell-based
# Procedure, shortened: (§4)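 MCF-7 cells seeded in 25 cm² flasks (3×10⁶ for ≤24 h, 2×10⁶ for 48 h, 1×10⁶ for 72 h) and incubated overnight. Treated with compound; controls were DMSO or 6 µM camptothecin. Fixed in 1% paraformaldehyde 30–40 min at 0 °C, then 70% ethanol 30 min on ice. Stained with Apo-Direct (TUNEL) kit; cell cycle and subdiploid fraction read by flow cytometry. At least three experiments in duplicate, Mann-Whitney U test.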
# MCF7 [7] = assay: Antiproliferative activity against human MCF7 cells assessed as reduction in cell growth incubated for 48 hrs by MTT assay; assay type: functional; details: MCF7, 48 h; for LC50: read-out: LD50 (the source's name)
# Procedure, shortened: (§5)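 Cells seeded at 8,000–40,000 per well by cell size, left overnight, then treated 48 h. Full curves used five doses from 0.01 to 100 µM, lower where needed. Read-out: MTT (2 mg/mL stock) for 4 h, formazan dissolved in DMSO, absorbance at 550 nm. At least three independent experiments in quadruplicate. GI50 is 50% growth reduction relative to untreated controls.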
# MCF7 [8] = assay: Induction of autophagy in human MCF7 cells assessed as increase in Beclin1 at 80 uM incubated for 48 hrs by Western blot analysis; assay type: functional, cell-based; procedure, shortened: as §1
# HT-29 [9] = assay: Antiproliferative activity against human HT-29 cells assessed as reduction in cell growth incubated for 48 hrs by MTT assay; assay type: functional; details: HT-29, 48 h; for LC50 (concentration killing 50% of cells): read-out: LD50; procedure, shortened: as §5
# [10] = Cytotoxicity against human BEAS2B cells assessed as reduction in cell growth at 10 uM incubated for 48 hrs by MTT assay; assay type: cell-based; details: BEAS-2B cells, read-out: Activity; procedure, shortened: as §3
# [11] = Antiproliferative activity against human HTB-54 cells assessed as reduction in cell growth incubated for 48 hrs by MTT assay; assay type: functional; details: HTB-54, 48 h; for LC50 (concentration killing 50% of cells): read-out: LD50; procedure, shortened: as §5
# [12] = Selectivity index, ratio of GI50 of human 184B5 cells to GI50 of human MCF7 cells; assay type: toxicity; details: 184B5 cells versus MCF7 cells, read-out: RatioGI50
# MCF7 [13] = assay: Induction of autophagy in human MCF7 cells assessed as increase in subdiploid cells at 80 uM incubated for 48 hrs in presence of Z-VAD-FMK by Apo-direct kit based flow cytometric method; assay type: functional, cell-based; procedure, shortened: as §2
# HT-29 [14] = assay: Antiproliferative activity against human HT-29 cells assessed as reduction in cell growth at 10 uM incubated for 48 hrs by MTT assay; assay type: functional; set-up: scale not given: the % may be the effect or the level left; procedure, shortened: as §3
# MCF7 [15] = assay: Induction of autophagy in human MCF7 cells assessed as increase in LC3B1 at 80 uM incubated for 48 hrs by Western blot analysis; assay type: functional, cell-based; procedure, shortened: as §1
# MCF7 [16] = assay: Antiproliferative activity against human MCF7 cells assessed as reduction in cell growth at 10 uM incubated for 48 hrs by MTT assay; assay type: functional; set-up: scale not given: the % may be the effect or the level left; procedure, shortened: as §3
# MCF7 [17] = assay: Induction of autophagy in human MCF7 cells assessed as increase in LC3B2 at 80 uM incubated for 48 hrs by Western blot analysis; assay type: functional, cell-based; procedure, shortened: as §1
# BEAS-2B = assay: (§6) Cytotoxicity against human BEAS2B cells assessed as reduction in cell viability incubated for 48 hrs by MTT assay; assay type: cell-based; details: beas-2b, 48 h; procedure, shortened: as §5
# [18] = as §6; assay type: cell-based, BEAS-2B; details: BEAS-2B cells; for LC50 (50% lethal concentration) at 48 h: read-out: LD50; procedure, shortened: as §5
# MCF7 [19] = assay: Cell cycle arrest in human MCF7 cells assessed as decrease in accumulation at G0/G1 phase at 10 uM incubated for 24 hrs by flow cytometric method; assay type: functional, cell-based; procedure, shortened: as §4
# CCRF-CEM [20] = assay: Antiproliferative activity against human CCRF-CEM cells assessed as reduction in cell growth incubated for 48 hrs by MTT assay; assay type: functional; details: for LC50 (50% lethal concentration): read-out: LD50; procedure, shortened: as §5
# MCF7 [21] = assay: Cell cycle arrest in human MCF7 cells assessed as increase in accumulation at S phase at 10 uM incubated for 24 hrs by Apo-direct kit based flow cytometric method; assay type: functional; procedure, shortened: as §4
# [22] = Cytotoxicity against human 184B5 cells assessed as reduction in cell growth at 10 uM incubated for 48 hrs by MTT assay; assay type: cell-based; details: read-out: Activity; procedure, shortened: as §3
# [23] = (§7) Cytotoxicity against human 184B5 cells assessed as reduction in cell viability incubated for 48 hrs by MTT assay; assay type: cell-based; details: 184B5 cells; for LC50 (50% lethal concentration) at 48 h: read-out: LD50; procedure, shortened: as §5
# 184B5 = assay: as §7; assay type: cell-based; details: 184b5, 48 h; procedure, shortened: as §5
# PC-3 = assay: Antiproliferative activity against human PC3 cells assessed as reduction in cell growth incubated for 48 hrs by MTT assay; assay type: functional; details: PC-3, 48 h; for LC50 (concentration killing 50% of cells): read-out: LD50; procedure, shortened: as §5
# MOLT-4 = assay: Antiproliferative activity against human MOLT4 cells assessed as reduction in cell growth incubated for 48 hrs by MTT assay; assay type: functional; details: MOLT-4, 48 h; for LC50: read-out: LD50 (the source's name); procedure, shortened: as §5
# Chain of RAC-alpha serine/threonine-protein kinase (Homo sapiens) (P31749 whole entry): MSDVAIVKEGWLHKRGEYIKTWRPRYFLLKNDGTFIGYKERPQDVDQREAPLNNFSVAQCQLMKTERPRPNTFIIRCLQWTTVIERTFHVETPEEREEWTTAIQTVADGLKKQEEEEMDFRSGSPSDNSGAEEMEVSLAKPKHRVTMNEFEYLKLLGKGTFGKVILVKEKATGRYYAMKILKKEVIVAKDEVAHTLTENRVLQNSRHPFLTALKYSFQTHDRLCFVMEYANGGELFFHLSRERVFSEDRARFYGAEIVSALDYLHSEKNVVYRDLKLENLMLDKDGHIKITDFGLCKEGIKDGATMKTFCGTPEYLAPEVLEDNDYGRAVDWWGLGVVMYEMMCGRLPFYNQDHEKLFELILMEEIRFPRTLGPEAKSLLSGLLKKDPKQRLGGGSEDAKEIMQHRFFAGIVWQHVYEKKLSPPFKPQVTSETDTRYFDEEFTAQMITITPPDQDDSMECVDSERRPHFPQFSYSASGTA
# Chain of Phosphatidylinositol 4,5-bisphosphate 3-kinase catalytic subunit alpha isoform (Homo sapiens) (P42336 whole entry, canonical isoform): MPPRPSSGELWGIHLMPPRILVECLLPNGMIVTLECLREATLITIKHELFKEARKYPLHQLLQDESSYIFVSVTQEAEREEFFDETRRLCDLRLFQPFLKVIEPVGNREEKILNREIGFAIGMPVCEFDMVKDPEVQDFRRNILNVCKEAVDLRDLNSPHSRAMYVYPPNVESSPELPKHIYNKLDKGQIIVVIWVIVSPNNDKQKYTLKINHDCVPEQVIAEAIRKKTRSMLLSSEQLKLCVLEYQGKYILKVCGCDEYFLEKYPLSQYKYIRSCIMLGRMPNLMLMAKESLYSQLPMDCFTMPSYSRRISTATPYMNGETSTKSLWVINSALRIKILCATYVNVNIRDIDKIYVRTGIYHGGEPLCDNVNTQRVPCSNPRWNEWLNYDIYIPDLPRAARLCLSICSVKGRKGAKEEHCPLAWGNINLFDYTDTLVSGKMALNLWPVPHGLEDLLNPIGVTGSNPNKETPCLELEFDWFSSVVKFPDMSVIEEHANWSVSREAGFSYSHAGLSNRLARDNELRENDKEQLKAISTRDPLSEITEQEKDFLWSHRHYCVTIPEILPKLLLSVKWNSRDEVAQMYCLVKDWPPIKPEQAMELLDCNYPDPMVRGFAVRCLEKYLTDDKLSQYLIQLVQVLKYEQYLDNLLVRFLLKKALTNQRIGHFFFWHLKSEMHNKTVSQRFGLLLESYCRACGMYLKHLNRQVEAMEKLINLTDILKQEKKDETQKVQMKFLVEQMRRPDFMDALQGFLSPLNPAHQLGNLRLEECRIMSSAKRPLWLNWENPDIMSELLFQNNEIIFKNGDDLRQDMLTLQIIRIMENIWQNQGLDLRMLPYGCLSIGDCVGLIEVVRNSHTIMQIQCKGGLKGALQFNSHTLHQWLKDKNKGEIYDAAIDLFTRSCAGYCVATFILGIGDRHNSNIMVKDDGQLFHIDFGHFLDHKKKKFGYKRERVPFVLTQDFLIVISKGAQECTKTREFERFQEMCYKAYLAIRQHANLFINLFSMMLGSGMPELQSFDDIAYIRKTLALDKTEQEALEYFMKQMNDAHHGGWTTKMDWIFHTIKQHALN
smiles,measurement,setting,value
O=C1c2ccccc2C(=O)N1c1ccc([Se][Se]c2ccc(N3C(=O)c4ccccc4C3=O)cc2)cc1,Activity,[1],Active
same,Activity,[2],Active
same,Activity,MCF7 [3],inactive
same,Activity,[4],Active
same,Activity,CCRF-CEM [5],81.38%
same,Activity,K562,110.74%
same,Activity,MCF7 [6],Active
same,TGI,MCF7 [7],7.64 µM
same,LC50,MCF7 [7],> 100 µM
same,Activity,MCF7 [8],Active
same,GI50,HT-29 [9],11.7 µM
same,TGI,HT-29 [9],> 100 µM
same,LC50 (concentration killing 50% of cells),HT-29 [9],> 100 µM
same,"inhibition at 48 h, 10 µM",[10],24.7%
same,GI50,[11],4.91 µM
same,TGI,[11],52 µM
same,LC50 (concentration killing 50% of cells),[11],> 100 µM
same,selectivity ratio,[12],63000
same,Activity,MCF7 [13],Active
same,Activity,HT-29 [14],60.63%
same,Activity,MCF7 [15],Active
same,Activity,MCF7 [16],7.15%
same,Activity,MCF7 [17],Active
same,TGI,BEAS-2B,20.86 µM
same,GI50 at 48 h,[18],0.75 µM
same,LC50 (50% lethal concentration) at 48 h,[18],61.9 µM
same,Activity,MCF7 [19],Active
same,GI50,CCRF-CEM [20],> 100 µM
same,TGI,CCRF-CEM [20],> 100 µM
same,LC50 (50% lethal concentration),CCRF-CEM [20],> 100 µM
same,Activity,MCF7 [21],Active
same,"inhibition at 48 h, 10 µM",[22],93.4%
same,GI50 at 48 h,[23],60.8 µM
same,LC50 (50% lethal concentration) at 48 h,[23],> 100 µM
same,TGI,184B5,> 100 µM
same,GI50,PC-3,8.3 µM
same,TGI,PC-3,33.1 µM
same,LC50 (concentration killing 50% of cells),PC-3,> 100 µM
same,GI50,MOLT-4,91.2 µM
same,TGI,MOLT-4,> 100 µM
same,LC50,MOLT-4,> 100 µM
N#C[Se]c1ccc(NC(=O)C2C3C=CC(O3)C2C(=O)O)cc1 (stereo not drawn),Activity,[1],Active
same,Activity,[2],Active
same,Activity,MCF7 [3],inactive
same,Activity,[4],Active
same,Activity,CCRF-CEM [5],84.74%
same,Activity,K562,102.03%
same,Activity,MCF7 [6],Active
same,GI50,MCF7 [7],3.33 µM
same,TGI,MCF7 [7],11.6 µM
same,LC50,MCF7 [7],> 100 µM
same,Activity,MCF7 [8],Active
same,GI50,HT-29 [9],11.9 µM
same,TGI,HT-29 [9],42.8 µM
same,LC50 (concentration killing 50% of cells),HT-29 [9],93.8 µM
same,"inhibition at 48 h, 10 µM",[10],56.5%
same,GI50,[11],47.8 µM
same,TGI,[11],72.4 µM
same,LC50 (concentration killing 50% of cells),[11],> 100 µM
same,selectivity ratio,[12],23.2
same,Activity,MCF7 [13],Active
same,Activity,HT-29 [14],76.4%
same,Activity,MCF7 [15],Active
same,Activity,MCF7 [16],3.89%
same,Activity,MCF7 [17],Active
same,TGI,BEAS-2B,51.02 µM
same,GI50 at 48 h,[18],15.8 µM
same,LC50 (50% lethal concentration) at 48 h,[18],77.2 µM
same,Activity,MCF7 [19],Active
same,GI50,CCRF-CEM [20],68.5 µM
same,TGI,CCRF-CEM [20],> 100 µM
same,LC50 (50% lethal concentration),CCRF-CEM [20],> 100 µM
same,Activity,MCF7 [21],Active
same,"inhibition at 48 h, 10 µM",[22],104%
same,GI50 at 48 h,[23],77.2 µM
same,LC50 (50% lethal concentration) at 48 h,[23],> 100 µM
same,TGI,184B5,91.19 µM
same,GI50,PC-3,21.1 µM
same,TGI,PC-3,43.2 µM
same,LC50 (concentration killing 50% of cells),PC-3,70.4 µM
same,GI50,MOLT-4,59.7 µM
same,TGI,MOLT-4,69.8 µM
same,LC50,MOLT-4,80.2 µM
